Experimental data from ChEMBL document CHEMBL2176894, “Cyanobacterial peptides as a prototype for the design of potent β-secretase inhibitors and the development of selective chemical probes for other aspartic proteases” (J Med Chem, 2012).
The source made the active and inactive calls. No cut-off for these calls is given here. Starred links: 1 amine or outer side, 2 acyl side, 3 side chain; linkers in the order of their positions; H or OH if unused. Non-standard residues stand in square brackets, D forms with d. Residues, ends and D or L forms follow the SMILES beside them. *: point of attachment. Ahppa(3S,4S) = O=C(C[C@H](O)[C@H](Cc1ccccc1)N[*:1])[*:2]; dNMeF = CN[C@H](Cc1ccccc1)C(=O)O; NMeQ = CN[C@@H](CCC(N)=O)C(=O)O; Cbz = O=C(OCc1ccccc1)*

How the values were obtained:
Cathepsin D = Cathepsin D (Homo sapiens, UniProt P07339); assay: Inhibition of cathepsin D by fluorescence assay
Cathepsin E = molecular target: T1, Cathepsin E (Homo sapiens, UniProt P14091); assay: Inhibition of cathepsin E by fluorescence assay
T1 sequence (P14091 whole entry): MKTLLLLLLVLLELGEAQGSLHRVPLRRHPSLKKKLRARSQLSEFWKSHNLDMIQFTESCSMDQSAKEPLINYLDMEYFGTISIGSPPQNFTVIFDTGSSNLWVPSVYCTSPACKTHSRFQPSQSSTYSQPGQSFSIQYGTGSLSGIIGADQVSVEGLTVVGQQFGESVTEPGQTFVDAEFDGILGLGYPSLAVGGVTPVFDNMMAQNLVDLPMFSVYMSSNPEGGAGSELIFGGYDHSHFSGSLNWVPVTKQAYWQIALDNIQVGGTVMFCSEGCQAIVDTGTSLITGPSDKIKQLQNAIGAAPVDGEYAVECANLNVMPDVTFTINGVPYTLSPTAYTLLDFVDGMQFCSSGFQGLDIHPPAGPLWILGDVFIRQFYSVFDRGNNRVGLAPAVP

Beta-secretase 1 [1] = molecular target: T2, Beta-secretase 1 (Homo sapiens, UniProt P56817); assay: Inhibition of BACE1 by fluorescence assay
Beta-secretase 1 [2] = molecular target: T2, Beta-secretase 1; settings: H4, at 10 µM
[3] = molecular target: Gamma-secretase (Homo sapiens) (UniProt Q96BI3+Q9NZ42+Q8WW43+P49768+Q92542+P49810); assay: Inhibition of gamma secretase expressed in human H4 cells expressing BRI-C99 fusion protein assessed as C99 fragment accumulation fragment at 10 uM incubated for 16 hrs in by immunoblot; assay type: cell-based
Summary of the method: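 H4 cells overexpressing Bri-C99 (400000/well) were kept in Opti-MEM with 1% serum and treated 16 h with test compound (10 μM), LY411575 (100 nM) or BACE1 inhibitor IV (1 μM). Cells were lysed in TBS/1% Triton X-100 and run on a 12% bis-tris gel. Blots were probed with CT-20 antibody for furin-generated C99 and read on an infrared imager.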

H4 = assay: Inhibition of Alpha secretase expressed in human H4 cells assessed as reduction in C83 levels at 10 uM incubated for 16 hrs by immunoblot; assay type: cell-based
Summary of the method: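 H4 cells (3 × 10⁵/well) adhered 4−6 h in DMEM/10% FCS at 37 °C, then were switched to serum-free Ultraculture containing compound at 10 μM final for 16 h. Cells were lysed in NP40/deoxycholate buffer, and protein was equalized by BCA. Lysates were run on 10−20% tricine gels and immunoblotted with antibody to the APP C-terminal 20 residues (1:2000); C99 and C83 were imaged on an infrared system.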

Chain of Cathepsin D (P07339 65-162 limits assumed): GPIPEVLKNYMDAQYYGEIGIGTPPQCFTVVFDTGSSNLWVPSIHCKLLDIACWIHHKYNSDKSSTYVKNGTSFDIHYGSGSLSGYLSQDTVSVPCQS
Chain of Cathepsin D (P07339 169-412 limits assumed): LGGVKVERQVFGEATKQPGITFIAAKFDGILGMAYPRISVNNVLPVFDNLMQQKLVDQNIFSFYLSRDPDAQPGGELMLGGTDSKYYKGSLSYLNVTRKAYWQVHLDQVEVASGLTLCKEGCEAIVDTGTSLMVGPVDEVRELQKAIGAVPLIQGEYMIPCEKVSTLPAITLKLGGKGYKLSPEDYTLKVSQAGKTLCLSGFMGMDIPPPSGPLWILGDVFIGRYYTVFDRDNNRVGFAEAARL
T2 sequence (P56817 whole entry): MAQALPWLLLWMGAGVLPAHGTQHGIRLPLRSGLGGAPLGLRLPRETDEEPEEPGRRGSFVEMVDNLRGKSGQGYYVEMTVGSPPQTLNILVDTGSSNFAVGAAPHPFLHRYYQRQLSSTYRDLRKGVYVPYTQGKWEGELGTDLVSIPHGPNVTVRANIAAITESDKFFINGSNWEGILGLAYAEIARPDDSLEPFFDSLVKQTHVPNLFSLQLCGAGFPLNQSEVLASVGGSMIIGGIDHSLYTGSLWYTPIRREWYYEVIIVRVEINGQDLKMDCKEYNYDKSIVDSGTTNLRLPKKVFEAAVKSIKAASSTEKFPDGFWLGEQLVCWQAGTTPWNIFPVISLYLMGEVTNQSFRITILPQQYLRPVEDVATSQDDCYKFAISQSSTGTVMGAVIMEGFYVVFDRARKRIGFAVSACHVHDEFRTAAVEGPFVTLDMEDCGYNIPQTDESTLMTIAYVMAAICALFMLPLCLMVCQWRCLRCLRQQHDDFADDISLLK

CC(C)C[C@H](NC(=O)C[C@H](O)[C@H](Cc1ccccc1)NC(=O)[C@H](CCC(N)=O)N(C)C(=O)[C@@H](NC(=O)[C@H](C)O)C(C)C)C(=O)N[C@@H](C)C(=O)N(C)[C@H](Cc1ccccc1)C(=O)NC(C)C
IC50 (Cathepsin D): 254 nM
IC50 (Cathepsin E): 51.9 nM
IC50 (Beta-secretase 1 [1]): 166 nM
inhibition (Beta-secretase 1 [2]): Active

COC(=O)[C@@H](Cc1ccccc1)N(C)C(=O)[C@H](C)NC(=O)[C@H](CC(C)C)NC(=O)C[C@H](O)[C@H](Cc1ccccc1)NC(C)=O
IC50 (Cathepsin D): 412 nM
IC50 (Cathepsin E): 1520 nM
IC50 (Beta-secretase 1 [1]): > 10000 nM

COC(=O)[C@@H]1CCCN1C(=O)[C@@H](Cc1ccccc1)N(C)C(=O)[C@H](C)NC(=O)[C@H](CC(C)C)NC(=O)C[C@H](O)[C@H](Cc1ccccc1)NC(=O)[C@H](CCC(N)=O)N(C)C(=O)[C@@H](NC(=O)OCc1ccccc1)C(C)C (Cbz-V[NMeQ][Ahppa(3S,4S)]LA[dNMeF]P-OMe)
IC50 (Cathepsin D): 0.0783 nM
IC50 (Cathepsin E): 0.724 nM
inhibition [3]: inactive

COC(=O)[C@@H]1CCCN1C(=O)[C@@H](Cc1ccccc1)N(C)C(=O)[C@H](C)NC(=O)[C@H](CC(C)C)NC(=O)C[C@H](O)[C@H](Cc1ccccc1)NC(C)=O
IC50 (Cathepsin D): 71.7 nM
IC50 (Cathepsin E): 4950 nM

COC(=O)[C@@H]1CCCN1C(=O)[C@@H](Cc1ccccc1)N(C)C(=O)[C@H](C)NC(=O)[C@H](CC(C)C)NC(=O)C[C@H](O)[C@H](Cc1ccccc1)NC(=O)[C@H](CCC(N)=O)N(C)C(=O)[C@@H](NC(=O)[C@H](C)O)C(C)C
IC50 (Cathepsin E): 66 nM

COC(=O)[C@@H]1CCCN1C(=O)[C@H](Cc1ccccc1)N(C)C(=O)[C@@H](C)NC(=O)[C@H](CC(C)C)NC(=O)C[C@H](O)[C@H](Cc1ccccc1)NC(=O)[C@H](CCC(N)=O)N(C)C(=O)[C@@H](NC(=O)[C@H](C)O)C(C)C
IC50 (Cathepsin E): 1710 nM

COC(=O)[C@@H]1CCCN1C(=O)[C@@H](Cc1ccccc1)N(C)C(=O)[C@H](C)NC(=O)[C@H](CC(C)C)NC(=O)C[C@H](O)[C@H](Cc1ccccc1)NC(=O)[C@H](CCC(N)=O)NC(C)=O
IC50 (Cathepsin D): 7.81 nM
IC50 (Cathepsin E): 77.5 nM
inhibition [3]: inactive

COC(=O)[C@@H]1CCCN1C(=O)[C@@H](Cc1ccccc1)N(C)C(=O)[C@H](C)NC(=O)[C@H](CC(C)C)NC(=O)C[C@H](O)[C@H](Cc1ccccc1)NC(=O)[C@H](CCC(N)=O)N(C)C(=O)[C@@H](N)C(C)C
IC50 (Cathepsin D): 17.3 nM
IC50 (Cathepsin E): 58.2 nM
inhibition (H4): inactive
inhibition [3]: inactive

CC(C)C[C@@H](C=O)NC(=O)[C@H](CC(C)C)NC(=O)[C@@H](NC(=O)OCc1ccccc1)C(C)C (Cbz-Val-Leu-Leu-aldehyde)
inhibition (Beta-secretase 1 [2]): Active
